Bioassay records (PubChem BioAssay)
These entries were drawn from the full list.
Apaf-1 act: activators of human Apaf-1 apoptosome, primary screen, biochemical, DEVD-Rh110 fluorescence, uHTS; 330,000 tested, 0.31% active; Apaf-1 apoptosome caspase-3 activation; active compounds read low; Apoptotic protease-activating factor 1 (Homo sapiens), O14727; activity change, negative = activation, % at 20 µM;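 active = activity change at or below -40% at 20 µM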
Target sequence (O14727 whole entry, looked up): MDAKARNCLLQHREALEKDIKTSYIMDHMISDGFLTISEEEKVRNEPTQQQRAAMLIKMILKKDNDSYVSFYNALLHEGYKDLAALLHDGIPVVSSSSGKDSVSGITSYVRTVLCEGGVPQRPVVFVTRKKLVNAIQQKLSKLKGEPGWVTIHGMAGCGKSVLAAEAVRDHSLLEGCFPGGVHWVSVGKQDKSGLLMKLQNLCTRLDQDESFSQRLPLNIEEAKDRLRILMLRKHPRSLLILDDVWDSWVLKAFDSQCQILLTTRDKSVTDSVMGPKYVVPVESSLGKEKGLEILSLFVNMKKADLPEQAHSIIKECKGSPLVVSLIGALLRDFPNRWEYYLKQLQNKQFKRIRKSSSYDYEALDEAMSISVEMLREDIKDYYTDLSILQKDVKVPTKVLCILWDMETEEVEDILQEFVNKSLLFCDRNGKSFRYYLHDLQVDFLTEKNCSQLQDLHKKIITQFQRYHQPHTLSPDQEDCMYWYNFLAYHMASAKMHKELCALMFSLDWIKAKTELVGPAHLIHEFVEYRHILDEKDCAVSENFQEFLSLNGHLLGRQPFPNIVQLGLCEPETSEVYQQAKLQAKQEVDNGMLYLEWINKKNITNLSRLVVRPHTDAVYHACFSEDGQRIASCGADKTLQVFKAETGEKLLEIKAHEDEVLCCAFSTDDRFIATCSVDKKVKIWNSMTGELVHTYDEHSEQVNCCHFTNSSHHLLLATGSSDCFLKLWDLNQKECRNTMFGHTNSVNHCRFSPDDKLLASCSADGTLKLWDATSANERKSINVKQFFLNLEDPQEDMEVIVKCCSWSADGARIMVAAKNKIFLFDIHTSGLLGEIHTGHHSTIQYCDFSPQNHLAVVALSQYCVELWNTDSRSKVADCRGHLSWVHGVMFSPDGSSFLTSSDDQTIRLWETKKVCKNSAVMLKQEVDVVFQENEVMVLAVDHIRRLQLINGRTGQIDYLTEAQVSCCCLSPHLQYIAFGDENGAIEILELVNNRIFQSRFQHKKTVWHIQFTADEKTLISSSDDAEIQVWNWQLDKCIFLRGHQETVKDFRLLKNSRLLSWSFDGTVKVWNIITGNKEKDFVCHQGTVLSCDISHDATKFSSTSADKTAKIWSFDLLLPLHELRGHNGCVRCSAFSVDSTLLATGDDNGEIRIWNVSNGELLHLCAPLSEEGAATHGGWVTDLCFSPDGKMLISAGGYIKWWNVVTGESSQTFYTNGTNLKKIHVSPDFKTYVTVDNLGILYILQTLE
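Material: reconstituted apoptosome of Apaf-1, cytochrome c, caspase-9, procaspase-3; times: 30 min preincubation, 50 min reaction, room temperature; measured by: fluorescence, 540 nm emission, 480 nm excitation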
Rh110 interf act: Rh110 fluorescence interference by putative Apaf-1 activators, confirmation, artefact control for Apaf-1 activator project, biochemical, 20 µM; shares compounds with Apaf-1 act; quenched caspase reaction, Ex480/Em540; fluorescence interference (activity change), % at 20 µM, hits read low; 980 tested, under 10 active; AID 504616, 2011;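 active = mean activity change at or below -40% when tested at 20 µM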
Apaf-1 act conf: Apaf-1 activators, single-dose retest, confirmation, biochemical, fluorescence, DEVD-Rh110, 20 µM; 980 tested, 5% active; AID 504617, 2011; shares compounds with Apaf-1 act; reconstituted apoptosome caspase-3 activity; active compounds read low; activity change, negative = activation, % at 20 µM;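 active = mean activity change at or below -40%, meaning activation of 40% or more, at 20 µM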
Starred values were filed as active, the others as inactive; / = no result given.

SMILES	Apaf-1 act	Rh110 interf act	Apaf-1 act conf
CC(=O)OCCCNc1cc(Sc2nc3ccccc3s2)c2nonc2c1[N+](=O)[O-]	96	/	/
Oc1ccc(C=Nc2cccc3ncccc23)c(O)c1	87	/	/
COc1ccc2c(c1)Cc1sc(NC(=O)c3cccs3)nc1-2	87	/	/
CCOc1cccc(CNc2ccc(O)cc2)c1OCc1ccccc1Cl	97	/	/
Cc1ccc2cc(C(c3nnnn3Cc3ccccc3)N3CCc4ccccc43)c(=O)[nH]c2c1 (stereo not drawn)	43	/	/
CCOc1c(O)ccc(/C=C2\SC(=S)NC2=O)c1[N+](=O)[O-]	56	/	/
CCCCCN(C(=O)NC(=O)Nc1nncs1)S(C)(=O)=O	-46*	-2	7
COC(=O)C1=C(C)N(Cc2ccccc2)C(=NCc2cccc(C(F)(F)F)c2)N[C@H]1c1cccc(C(F)(F)F)c1	74	/	/
Cc1cc(C)cc(NC(=O)C2CCN(S(C)(=O)=O)CC2)c1	-67*	1	0
Nc1ccc(N(CCO)CCO)cc1	84	/	/
N#Cc1ccc(C23CC4(C2)[C@H](CN(Cc2ccc(-c5ccccc5)cc2)[C@@H]4c2ccccc2)C3c2ccc(C(F)(F)F)cc2)cc1 (stereo partly drawn)	45	/	/
Oc1cccc(C=Nc2cccc3ccccc23)c1O	74	/	/
CCN(CC(=O)Nc1c(F)cccc1F)C(=O)CNC(=O)c1ccc2c(c1)OCO2	53	/	/
O=C(O)CC(C(=O)O)N1C(=O)/C(=C/C=C/c2ccco2)SC1=S (stereo not drawn)	85	/	/
CC(=O)c1ccc(Nc2nc(-c3cccnc3)cs2)cc1	-208*	16	13
Cc1cc2cc(CNC(=O)Nc3cccc(Cl)c3)ccc2n1C	49	/	/
Clc1cccc(CSc2nnc(-c3ccccn3)n2Cc2ccco2)c1	42	/	/
O=C(NC1CCCCC1)C(c1ccncc1)N(C(=O)c1csnn1)c1ccccc1F (stereo not drawn)	-128*	9	9
O=C(NCc1ccccc1)c1ccc2nc(-c3ccco3)c(-c3ccco3)nc2c1	65	/	/
Cc1ccc(C(=O)N/N=C/c2ccc(-c3ccc(Br)cc3[N+](=O)[O-])o2)o1	42	/	/
COC(=O)C1=C(C)N(Cc2ccccc2)C(=NCc2cc(OC)c(OC)c(OC)c2)N[C@H]1CCc1ccccc1	48	/	/
Cc1ccccc1C(=O)c1cccn1CC(=O)NCc1ccc(Cl)cc1	-92*	7	16
O=C(O)c1ccc2c(c1)-c1nc3ccccc3n1C2=O	-113*	-2	-1
Fc1ccccc1Nc1nc(-c2ccncc2)nc2ccccc12	-321*	2	8
COc1ccc(OC)c(-c2nn(-c3ccccc3)cc2C(=O)NCC(c2ccco2)N2CCCC2)c1 (stereo not drawn)	-117*	11	14
SMILES	Apaf-1 act	Rh110 interf act	Apaf-1 act conf
COc1ccc(Nc2ccc(OC)cc2)cc1	80	/	/
C=CC(=O)Nc1ccc(CN2C(=O)N(c3c(Cl)c(OC)cc(OC)c3Cl)Cc3cnc(NCCCCN(CC)CC)nc32)cc1	63	/	/
O=CNn1cnc2c(oc3nc(-c4ccccc4)cc(-c4ccco4)c32)c1=O	-116*	8	-5
CCOc1ccc(NC(=O)c2c[nH]n3c(=O)cc(C4CCN(C(=O)OC(C)(C)C)CC4)nc23)cc1	40	/	/
Oc1ccc(C=Nc2cccc3ccccc23)c(O)c1	81	/	/
CC(C)C(=O)Nc1ccc2nn(-c3ccc(F)cc3)nc2c1	-95*	17	15
COc1ccc(/C=C/C(=O)NC(=S)Nc2ccc(S(N)(=O)=O)cc2)cc1	-80*	-2	14
COc1ccc(-c2cc(=O)n(CCC#N)[nH]2)cc1	94	/	/
CC1(C)C(C(=O)OCC(Cl)(Cl)Cl)N2C(=O)C(NC(=O)Cc3ccccc3)C2S1=O (stereo not drawn)	-85*	0	12
Nc1ccc2nc(-c3cccc(-c4nc5ccc(N)cc5[nH]4)n3)[nH]c2c1	40	/	/
CN1CCN(c2cc(N3CCN(C(=O)c4ccco4)CC3)c3c4c(onc24)-c2ccccc2C3=O)CC1	82	/	/
O=C(c1ccc2nc(-c3ccco3)c(-c3ccco3)nc2c1)N1CCN(c2ccccc2)CC1	40	/	/
CCCCCCCCCn1c2c(c(=N)c3c1CCC3)CCCC2	51	/	/
CC1=NN(c2ccc(F)cc2)C(=O)C1C(c1cccc(O)c1)c1c(C)[nH]n(-c2ccc(F)cc2)c1=O (stereo not drawn)	91	/	/
Brc1ccc(-c2cn3nc4c(nc3n2)CCCC4)cc1	41	/	/
COc1ccc(NCc2cc3cc(OC)ccc3[nH]c2=O)cc1	47	/	/
O=C1CC(N2CCN(C3CCc4ccccc4C3)CC2)C(=O)N1c1ccccc1 (stereo not drawn)	-43*	13	18
CCN(CC)C(=O)[C@H]1CC(CC(=O)NCCCN(C)C)C(=O)N2CCc3c([nH]c4ccccc34)[C@]12C (stereo partly drawn)	44	/	/
CCN(Cc1ccccc1)S(=O)(=O)c1ccc(C(=O)N(CCCN(C)C)c2nc3cc(OC)ccc3s2)cc1	40	/	/
O=C1Nc2ccccc2N2CCCC12 (stereo not drawn)	78	/	/
Cc1ccc(S(=O)(=O)N2CCN(C(=O)CCOc3cc(C)ccc3C)CC2)cc1	40	/	/
COc1ccc(S(=O)(=O)N2CCCCCC2)cc1C(=O)N(C)Cc1c(F)cccc1Cl	43	/	/
COc1ccc(C(=O)N(CCc2ccccc2)Cc2ccccc2)cc1S(=O)(=O)N1CCOCC1	45	/	/
Cc1ccc(N(CC(=O)N/N=C/c2ccc(OC3CSC3)cc2)S(=O)(=O)c2ccccc2)c(C)c1	63	/	/
Cc1cc(OCC(=O)NCCO)ccc1Cl	-53*	7	11
SMILES	Apaf-1 act	Rh110 interf act	Apaf-1 act conf
CCCCCN=C(N)N/N=C/c1c[nH]c2ccc(OC)cc12	78	/	/
O=C(Nc1nc(-c2ccccc2)cs1)c1ccc(N2CCOCC2)c([N+](=O)[O-])c1	-46*	-4	7
O=C1c2[nH]nc(-c3ccccc3O)c2C(c2cccc(Cl)c2)N1Cc1ccco1 (stereo not drawn)	42	/	/
O=C(c1ccc(-c2ccccc2Cl)o1)N1CCCC(C(F)(F)F)C1 (stereo not drawn)	41	/	/
O=C(OCc1nc2ccccc2s1)c1ccc([N+](=O)[O-])o1	69	/	/
COC(=O)C1=C(C)N(Cc2ccccc2)C(=NCc2ccc(OC)cc2)N[C@H]1c1ccccc1	51	/	/
CCCCCCCCCCOC(=O)Cn1c(COc2cccc(C)c2)[n+](C)c2ccccc21	79	/	/
COc1ccc(C(=O)Nn2cnc3scc(-c4cccs4)c3c2=O)c(O)c1	-391*	2	21
CCCCCCCCCCCCCCCC[N+](C)(C)CCN(Cc1ccc(OC)cc1)c1ncccn1	98	/	/
